Results taken from publication PMC3944097 (ACS chemical biology, 2013).
One block for each compound: values may come before it.

How the values were obtained:
MMP-13 = MMP-13 (Homo sapiens, UniProt P45452); assay: LC/MS analysis of probe fragmentation on incubation with MMP-13; format: biochemical; settings: for metabolites found after incubation with MMP-13: 2 h incubation with MMP-13, LC/MS
How it was run: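 Test compound (1 μM) incubated with MMP-13 catalytic domain (40 nM) at 37 °C in 50 mM Tris, 10 mM CaCl2, 150 mM NaCl, 0.05% Brij35, pH 7.8. Aliquots were taken every 10 min to 60 min, then every 20 min to 120 min. Each was quenched with an equal volume of acetonitrile containing 10% HCOOH. Fragments were identified by UPLC–Q-Tof LC–MS.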

[1] = LC/MS identification of parent probe, Met1 and Met2 in tumor, plasma and liver; format: in vivo, mice; settings: 60 min after probe injection; for species detected in liver: liver homogenate; for species detected in liver / parent probe in plasma: LC/MS; for species detected in SCC-7 tumor: tumor homogenate, high sensitivity LC/MS
How it was run: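 Female athymic nude mice bore subcutaneous SCC-7 tumours (~300 mm3) and received probe intravenously via the tail vein. At 60 min, plasma, tumour and liver were collected. Tissues were weighed, stored in liquid nitrogen and homogenised in H2O/acetonitrile 50/50 containing 10% HCOOH. After pellet removal, extracts were lyophilised and redissolved in the same solvent. High-sensitivity LC–MS then screened for parent probe, Met1 and Met2.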

[2] = format: in vivo, mice; settings: for half-life: mouse, iv
How it was run: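 Female athymic nude mice bore SCC-7 tumours, grown from 1 × 10^6 cells injected subcutaneously into the right front flank and used at ~300 mm3. Probe was given intravenously via the tail vein. Blood was sampled at 1, 5, 15, 30, 45 and 60 min. Intact probe and the Met1/Met2 fragments were measured by HPLC–QTRAP LC–MS using a single MRM transition, with triplicate injections.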

different MMPs = assay: Specificity and selectivity of probes to MMP enzymes; format: biochemical; settings: fluorescence activation by MMP enzymes (Figure 2a)
[3] = system: catalytic domain of MMP-13; assay: reaction buffer; settings: 37 °C, up to 120 min

- metabolites found after incubation with MMP-13 (MMP-13): two major fragments
Compound: CCN(CC)c1ccc2nc3ccc(N=Nc4ccc(N(C)CCCC(=O)NCCCC[C@H](NC(=O)CNC(=O)[C@H](CCCNC(=N)N)NC(=O)[C@@H](NC(=O)CNC(=O)[C@H](CC(C)C)NC(=O)[C@@H]5CCCN5C(=O)CNC(=O)CCCCC[N+]5=C(C=CC=CC=C6N(CC)c7ccc8c(S(=O)(=O)[O-])cc(S(=O)(=O)O)cc8c7C6(C)C)C(C)(C)c6c5ccc5c(S(=O)(=O)[O-])cc(S(=O)(=O)O)cc65)C(C)C)C(=O)NCC(=O)NCC(=O)NCCOCCOCCOCCOCCOCCOCCOCCOCCOCCOCCOCCO)cc4)cc3[n+](-c3ccccc3)c2c1 [L-MMP-P12]
- species detected in liver [1]: only Met2 fragment could be detected
- parent probe in plasma [1]: very little L-MMP-P12 was found
- species detected in SCC-7 tumor [1]: only Met2 was detected while no parent probe or Met1 was found
- intact probe in blood samples at 45 min after injection ([2]; mice, i.v., blood, LC/MS): almost no intact L-MMP-P12 can be detected
- half-life ([2]; blood): 7.81 ± 0.25 min

Compound: CCN(CC)c1ccc2nc3ccc(N=Nc4ccc(N(C)CCCC(=O)NCCCC[C@@H](NC(=O)CNC(=O)[C@H](CCCNC(=N)N)NC(=O)[C@@H](NC(=O)CNC(=O)[C@H](CC(C)C)NC(=O)[C@@H]5CCCN5C(=O)CNC(=O)CCCCC[N+]5=C(C=CC=CC=C6N(CC)c7ccc8c(S(=O)(=O)[O-])cc(S(=O)(=O)O)cc8c7C6(C)C)C(C)(C)c6c5ccc5c(S(=O)(=O)[O-])cc(S(=O)(=O)O)cc65)C(C)C)C(=O)NCC(=O)NCC(=O)NCCOCCOCCOCCOCCOCCOCCOCCOCCOCCOCCOCCO)cc4)cc3[n+](-c3ccccc3)c2c1 [D-MMP-P12]
- enzyme specificity and selectivity over different MMPs (different MMPs): very similar enzyme specificity and selectivity with L-MMP-P12
- metabolites found after incubation with MMP-13 (MMP-13): only the MMP specific metabolite Met1 but not Met2 was found
- species detected in liver [1]: only Met2 fragment could be detected
- parent probe in plasma [1]: still detectable after 1 h
- species detected in SCC-7 tumor [1]: parent D-MMP-P12 probe, Met1 and Met2 were all detectable
- Met1/Met2 ratio in blood ([2]; mice, i.v., blood samples at 1, 5, 15, 30, 45 and 60 min p.i., LC/MS): much higher than that of L-MMP-P12 at all the time points examined
- half-life ([2]; blood): 29.8 ± 0.45 min

Compound: Cy5.5-GPLGVR [Met2]
- further cleavage of metabolite by MMP-13 (MMP-13; incubation with MMP-13, LC/MS, late time points): can be further cut by MMP-13 to form Met1

- cleaved bond [3]: Gly4-Val5, major
Compound: GPLGVRGKGG
